This is an account of results in ChEMBL document CHEMBL3228045, “1-(Dichloroacetyl)-1,2,3,4-tetrahydro-6-quinolinol esters. New potent antiamebic agents” (J Med Chem, 1979).

Series [1] is described as follows: Antiamebic activity against trophozoite form of Entamoeba criceti infected in hamster assessed as reduction in spontaneous infection in cecum administered intragastric gavage as single dose by microscopy. Conditions: Caecum, po. Type of series: functional. In outline: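 Hamsters with spontaneous Entamoeba criceti infection were given one oral dose of drug. ED50 is reported ± SE in mg/kg po.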

Series [2] can be described thus: Antiamebic activity against Entamoeba criceti infected in hamster assessed as reduction of trophozoites in cecum administered intragastric gavage bid for three consecutive days by microscopy. Conditions: Caecum, po. Type of series: functional. In outline:
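Vehicle: 10% gelatin suspension, given by intragastric gavage in two split portions daily (morning and afternoon) for 3 consecutive days, dosed as (mg/kg)/day. Colony infection rate was at least 90%. Five hamsters per group at three twofold dose levels. The day after the last dose, cecal-wall scrapings in saline were examined microscopically at 43×. An animal with no trophozoites counted as cleared.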

The nature of series [3]: Antiamebic activity against Entamoeba criceti infected in hamster assessed as reduction of trophozoites in cecum administered intragastric gavage as four dose by microscopy. Type of series: functional. Conditions: Caecum, po.
Series [4] concerns Rattus norvegicus. As to the kind of experiment: Toxicity in rat assessed as mortality at 10 mg/kg, po by acute test. Type of series: organism-based. On the set-up: dose 10 mg/kg, route oral. The conditions noted are these: in vivo.
In series [5] the test system is Hamster. As to the kind of experiment: Toxicity in hamster assessed as mortality at 10 mg/kg, po by acute test. Type of series: organism-based. On the set-up: dose 10 mg/kg, route oral. The conditions noted are these: cricetinae, in vivo.

On to `O=C(Oc1ccc2c(c1)CCCN2C(=O)C(Cl)Cl)c1ccccc1`, for which the ED50 (as a rule, the dose at which the effect has come halfway, by size or by number of responders) in series [1] worked out at 1.6 mg/kg; in series [2], 0.2 mg/kg.

For the compound `O=C(C(Cl)Cl)N1CCCc2cc(O)ccc21`, the ED50 in series [2] was found to be 1.2 mg/kg.

In the case of `O=C(Oc1ccc2c(c1)CCCN2C(=O)C(Cl)Cl)c1cccs1`, the ED50 in series [1] is 4.8 mg/kg; in series [2], 0.16 mg/kg.

`CCCC(=O)Oc1ccc2c(c1)CCCN2C(=O)C(Cl)Cl`: in series [2], the ED50 was 0.75 mg/kg.

For `CCCCCC(=O)Oc1ccc2c(c1)CCCN2C(=O)C(Cl)Cl`, the ED50 in series [2] was 1.75 mg/kg.

Take `CNC(=O)Oc1ccc2c(c1)CCCN2C(=O)C(Cl)Cl`: the ED50 in series [2] was determined as 5.7 mg/kg.

With `O=C(C(Cl)Cl)N1CCCc2c1ccc(O)c2Cl`, the ED50 in series [2] is 0.5 mg/kg.

For the compound `O=C(C(Cl)Cl)N1CCCc2c1ccc(O)c2Br`, the ED50 in series [2] turned out to be 0.56 mg/kg.

In the case of `O=C(Oc1ccc2c(c1Cl)CCCN2C(=O)C(Cl)Cl)c1cccs1`, the 50% effective dose (ED50) in series [2] stood at 0.22 mg/kg.

Consider `O=C(Oc1ccc2c(c1Cl)CCCN2C(=O)C(Cl)Cl)c1ccco1`, for which the ED50 in series [2] came out at 0.21 mg/kg.

`O=C(Oc1ccc2c(c1Br)CCCN2C(=O)C(Cl)Cl)c1cccs1`: the ED50 in series [2] is 1.24 mg/kg.

Consider `O=C(Oc1ccc2c(c1Br)CCCN2C(=O)C(Cl)Cl)c1ccco1`, for which, in series [2], the median effective dose (ED50) came to 0.39 mg/kg.

With `O=C(CCl)N1CCCc2cc(O)ccc21`, in series [2], the ED50 came to 2 mg/kg.

On to `O=C(N1CCCc2cc(O)ccc21)C(Cl)(Cl)Cl`, for which, in series [2], the ED50 worked out at 3 mg/kg.

For the compound `CN(C(=O)C(Cl)Cl)c1ccc(OC(=O)c2ccco2)cc1` [DILOXANIDE FUROATE], in series [2], the ED50 is above 3.2 mg/kg.

Turning to `CCOCCN(Cc1ccc(Oc2ccc([N+](=O)[O-])cc2)cc1)C(=O)C(Cl)Cl` [ETOFAMIDE], the ED50 in series [3] turned out to be 0.38 mg/kg.

Consider `O=C(Oc1ccc2c(c1)CCCN2C(=O)C(Cl)Cl)c1ccco1` [QUINFAMIDE], for which the Activity entry in series [4] and in series [5] was “Non-toxic” throughout. Moreover, the values for the ED50 in series [1] and in series [2] were 0.75 mg/kg and 0.2 mg/kg, respectively.
